Series [1] in a line: folding enthalpy; higher = less favourable; fluorescence melt of hairpins on a sequencing array, two-state fit. The following applies: sodium 0.088 M. In short, it runs like this: (§1)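 Library hairpins on a sequenced MiSeq flow cell carried annealed Cy3 and quencher oligos, and their Cy3 fluorescence was imaged in 50 mM Na-HEPES pH 8.0 with 25 mM NaCl, in 2.5 °C steps up to 60 °C. Signals were normalised to Cy3 before quenching and to control constructs. Melting temperature and folding enthalpy were obtained from bootstrapped two-state fits, combined by inverse-variance weighting across four replicates, and the fitted temperatures were then raised by 9.35 °C to match UV melts.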

The nature of series [2]: melting temperature; fluorescence melt of hairpins on a sequencing array, two-state fit, raised by 9.35 °C to match UV melts. The note with it: sodium 0.088 M. Put shortly: as §1

Data on 74 sequences can be found in the array DNA melting data of Ke et al. (doi:10.1101/2024.01.08.574731).

For GCATTGGGAAACTAATGC (((((.(....).))))), the folding enthalpy in series [1] was -32.6 kcal/mol. Moreover, the Tm in series [2] worked out at 46.7 °C.
In the same order, the values of GTCGATCGAAAGATGGAC (((.(((....))).))) are -28.3 kcal/mol and 48.6 °C.
For GTATGCGAAAGCAACTAC ((((((....)))..))) the same measures were -11.6 kcal/mol and 36.2 °C.
For GTACTTGAAAAAGTAC ((((((....)))))) the same measures were -32.7 kcal/mol and 48.6 °C.
For GATCTACACGTAGATC ((((((....)))))), in series [1], the folding enthalpy was -35.6 kcal/mol. Moreover, the Tm in series [2] amounted to 50.5 °C.
As to GATCTAGTGTTAGATC ((((((....)))))), the folding enthalpy in series [1] is -30 kcal/mol. Moreover, in series [2], the Tm turned out to be 40.6 °C.
With GTCAGGCGAAAGCCCGAC (((.(((....))).))), the folding enthalpy in series [1] is -23.2 kcal/mol. Besides, in series [2], the Tm was 48.8 °C.
In the case of GCAGATCGAAAGATTGC (((.(((....)))))), the folding enthalpy in series [1] was -23.1 kcal/mol. Also, the Tm in series [2] was 44.1 °C.
On to GATCGTACTACGATC ((((((...)))))), for which, in series [1], the folding enthalpy is -36.3 kcal/mol. Also, the Tm in series [2] worked out at 56.5 °C.
In the same order, the values of GATGAACGAAAGTTGATC (((.(((....))).))) are -22.7 kcal/mol and 38.1 °C.
In the same order, the values of GCTCGGGGAAACCCAAGC (((.(((....))).))) are -17.8 kcal/mol and 45.3 °C.
On to GGGTTCGAAAGAAGCCC ((((((....))).))), for which, in series [1], the folding enthalpy is -24.1 kcal/mol. The Tm in series [2] turned out to be 55.7 °C.
For GATGACGAAAGTCGGATC ((((((....)))..))) the same measures were -13.4 kcal/mol and 34.3 °C.
Turning to GACCAGGGAAACCTGACC (..((((....))))..), the folding enthalpy in series [1] is -10 kcal/mol. Also, in series [2], the Tm was 30.1 °C.
On to GATTTAGGAAACTAAATC (((((((....))))))), for which the folding enthalpy in series [1] is -42.9 kcal/mol. Moreover, the Tm in series [2] amounted to 48 °C.
In the same order, the values of GCAAGCACGAAAGTGTGC (((..(((....)))))) are -16 kcal/mol and 40.4 °C.
Consider GTGGTCGGAAACGATCGC (.(.(((....))).).), for which the folding enthalpy in series [1] is -22.4 kcal/mol. The Tm in series [2] was 46.1 °C.
GTCCTGCGAAAGCATGAC (((.(((....))).))): the folding enthalpy in series [1] is -26 kcal/mol. For the same sequence, in series [2], the Tm worked out at 49.9 °C.
GAGGGAGGAAACTTCCTC ((((.((....)).)))): the folding enthalpy in series [1] is -25.6 kcal/mol. In addition, the Tm in series [2] is 45.6 °C.
For the sequence GTCTTCCGAAAGGAGAC (((.(((....)))))), the folding enthalpy in series [1] is -23.4 kcal/mol. Further, the Tm in series [2] came to 47.6 °C.
In the same order, the values of GATCCACAAATGGATC ((((((....)))))) are -32.9 kcal/mol and 47.5 °C.
For GCTAACGAAAGTTAAGC ((((((....))).))) the same measures were -27.1 kcal/mol and 46.2 °C.
With GGTAGTCGAAAGACACC (((.(((....)))))), the folding enthalpy in series [1] was -20.1 kcal/mol. The Tm in series [2] amounted to 50.4 °C.
For GCCAACGAAAGTTTCGGC ((((((....)))..))) the same measures were -18.4 kcal/mol and 39 °C.
On to GCCAAATCGAAAGATGGC (((..(((....)))))), for which, in series [1], the folding enthalpy was -27.2 kcal/mol. For the same sequence, the Tm in series [2] worked out at 47.4 °C.
Regarding GATCACGCCTGTGATC ((((((....)))))), the folding enthalpy in series [1] was -49.5 kcal/mol. In addition, the Tm in series [2] amounted to 59.4 °C.
In the case of GATCCTTGCAGGATC ((((((...)))))), in series [1], the folding enthalpy is -33.7 kcal/mol. Moreover, the Tm in series [2] stood at 57.9 °C.
In the same order, the values of GCTTCTTCGAAAGAAAGC (((..(((....)))))) are -16 kcal/mol and 30.3 °C.
In the same order, the values of GATCCCTCCAGGGATC ((((((....)))))) are -39.1 kcal/mol and 63.9 °C.
Turning to GATCCAGGATGGATC ((((((...)))))), in series [1], the folding enthalpy is -40.5 kcal/mol. Also, the Tm in series [2] amounted to 57.8 °C.
For GATCAAGTTTTTGATC ((((((....)))))) the same measures were -36 kcal/mol and 45.5 °C.
In the case of GATAGCGCGAAAGCGATC (((..(((....)))))), the folding enthalpy in series [1] was -9.46 kcal/mol. Also, in series [2], the Tm amounted to 32.2 °C.
In the same order, the values of GCCGATCGAAAGATAGGC (((.(((....))).))) are -41 kcal/mol and 61 °C.
Take GCGAAGCGAAAGCTCTGC ((..(((....)))..)): the folding enthalpy in series [1] is -7.9 kcal/mol. In addition, the Tm in series [2] amounted to 39.7 °C.
In the same order, the values of GTTCTGGGAAACTGGAAC ((((..(....)..)))) are -31.9 kcal/mol and 34.8 °C.
In the same order, the values of GCTTAGCGAAAGCTGTGC ((..(((....)))..)) are -16.4 kcal/mol and 39.7 °C.
As to GCTCTCTCGAAAGAGAGC (((..(((....)))))), the folding enthalpy in series [1] is -26.9 kcal/mol. The Tm in series [2] was 60.3 °C.
Take GCACCCGAAAGGGCATGC ((((((....)))..))): the folding enthalpy in series [1] is -15 kcal/mol. Moreover, the Tm in series [2] was determined as 41 °C.
In the same order, the values of GTGGTCGAAAGACCCCAC ((((((....)))..))) are -9.79 kcal/mol and 38 °C.
In the case of GACTACGAAAGTAGTGTC ((((((....)))..))), the folding enthalpy in series [1] was -15.4 kcal/mol. The Tm in series [2] is 50.4 °C.
As to GAACCTGGAAACAGATTC (((.(((....))).))), the folding enthalpy in series [1] is -17.9 kcal/mol. Moreover, the Tm in series [2] came out at 31.9 °C.
GCTGGGGGAAACTCCAGC (((((.(....).))))): the folding enthalpy in series [1] was -37.6 kcal/mol. Further, the Tm in series [2] stood at 58 °C.
Turning to GGCAGTGGAAACACCGCC (((.(((....))).))), the folding enthalpy in series [1] is -27.1 kcal/mol. For the same sequence, the Tm in series [2] was 50.6 °C.
For GCAGCGCGAAAGCCCCGC ((.(.((....)).).)) the same measures were -9.42 kcal/mol and 37 °C.
For GGTCGCGAAAGCGACACC ((((((....)))..))) the same measures were -5.57 kcal/mol and 60.7 °C.
For GCAGGCGGAAACGCTTGC (((.(((....))).))) the same measures were -38.5 kcal/mol and 62.1 °C.
GTCGTCCGAAAGGAGGAC (((.(((....))).))): in series [1], the folding enthalpy is -40.2 kcal/mol. In addition, in series [2], the Tm was 62 °C.
For GATTTGCGAAAGCATATC (((.(((....))).))) the same measures were -22.9 kcal/mol and 43.1 °C.
For GCGATTTCTCGC ((((....)))) the same measures were -24.4 kcal/mol and 49.5 °C.
With GGCGATCGAAAGATAGCC (((.(((....))).))), in series [1], the folding enthalpy is -47 kcal/mol. Also, the Tm in series [2] came out at 58 °C.
In the same order, the values of GGGACACGAAAGTGACCC (((.(((....))).))) are -37.1 kcal/mol and 62.9 °C.
As to GTCTGTGGAAACATAGAC ((((.((....)).)))), the folding enthalpy in series [1] is -31.2 kcal/mol. The Tm in series [2] turned out to be 44.5 °C.
On to GGTCCCGAAAGGGAACC ((((((....))).))), for which the folding enthalpy in series [1] is -18.5 kcal/mol. Moreover, the Tm in series [2] came to 60.5 °C.
Consider GACCGCACGAAAGTGGTC (((..(((....)))))), for which the folding enthalpy in series [1] is -21.1 kcal/mol. Besides, the Tm in series [2] is 47 °C.
Take GCGGACTCGAAAGAGCGC (((..(((....)))))): in series [1], the folding enthalpy was -22.9 kcal/mol. For the same sequence, the Tm in series [2] is 51 °C.
For GACACTGGAAACAGTGTC (((((((....))))))) the same measures were -37 kcal/mol and 66 °C.
In the same order, the values of GATCAGAATTCTGATC ((((((....)))))) are -43.5 kcal/mol and 50.4 °C.
Turning to GGGACTACGAAAGTACCC (((..(((....)))))), in series [1], the folding enthalpy is -19.5 kcal/mol. In series [2], the Tm was 36.1 °C.
In the same order, the values of GGCGACGAAAGTCAAGCC ((((((....)))..))) are -39.6 kcal/mol and 54.7 °C.
In the same order, the values of GTGCCGGGAAACCGGTGC (..((((....))))..) are -19.4 kcal/mol and 52.7 °C.
In the same order, the values of GGCCGTACGAAAGTAGCC (((..(((....)))))) are -22.6 kcal/mol and 42.3 °C.
Turning to GATCTTACTAAGATC ((((((...)))))), the folding enthalpy in series [1] is -34.4 kcal/mol. Also, the Tm in series [2] was determined as 42.6 °C.
Regarding GTAGAGCGAAAGCTGTAC (((.(((....))).))), in series [1], the folding enthalpy was -25.2 kcal/mol. Further, in series [2], the Tm worked out at 50.9 °C.
For GCCGCGGGAAACCGCAGC ((.((((....)))).)) the same measures were -16.9 kcal/mol and 59.3 °C.
For GATCTGACGACAGATC ((((((....)))))), in series [1], the folding enthalpy was -35 kcal/mol. Moreover, the Tm in series [2] was determined as 48.5 °C.
For GAAGGCGAAAGCCTTTTC ((((((....)))..))) the same measures were -11.1 kcal/mol and 51.3 °C.
Turning to GATCTCGGTTGAGATC ((((((....)))))), the folding enthalpy in series [1] is -30.5 kcal/mol. Further, in series [2], the Tm was found to be 53.5 °C.
For GCCTCAGCGAAAGCTGGC (((..(((....)))))) the same measures were -8.88 kcal/mol and 50.9 °C.
For GATCCGACTTCGGATC ((((((....)))))) the same measures were -39.6 kcal/mol and 57.4 °C.
In the same order, the values of GGGTCGGGAAACCGATCC ((.((((....)))).)) are -47.4 kcal/mol and 57.4 °C.
Turning to GCGAAGCGAAAGCCACGC (((..((....))..))), the folding enthalpy in series [1] is -8.54 kcal/mol. For the same sequence, the Tm in series [2] worked out at 42.5 °C.
For GGCTTTCGAAAGAAGCC (((.(((....)))))) the same measures were -41.6 kcal/mol and 52.8 °C.
Turning to GCATTGCGAAAGCCATGC ((((.((....)).)))), the folding enthalpy in series [1] is -29.1 kcal/mol. In addition, the Tm in series [2] worked out at 58.4 °C.
For the sequence GCCCGCACGAAAGTGGGC (((..(((....)))))), in series [1], the folding enthalpy is -24 kcal/mol. The Tm in series [2] amounted to 57.4 °C.
